Experimental data reported in PMC10084868 (International Journal of Nanomedicine, 2023).

What was measured:
[1] = powdered drugs, reported previously; cited from earlier work
zebrafish haematopoiesis = test: Haemoglobin; format: in vivo; conditions: zebrafish embryos; F1 starting from 0.4 µg/mL; haemoglobin staining and video
Outline: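 Shield-stage embryos were exposed to the formulation at 0.4 µg/mL and raised to the 20-somite stage, then given 0.003% (final) phenylthiourea to block pigmentation. They were then rinsed and fixed in 4% paraformaldehyde.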

[2] = humans; cited from earlier work

Structure (SMILES): COc1cc(/C=C/C(=O)CC(=O)/C=C/c2ccc(O)c(OC)c2)ccc1O [CUR, Curcumin]
- dissolution rate (release) of powdered drug [1]: less than 20%
- effect on blood circulation / haematopoiesis (zebrafish haematopoiesis): did not affect haematopoiesis
- increase of bioavailability of CUR with concomitant PP vs CUR alone [2]: 2000%

Structure (SMILES): O=C(/C=C/C=C/c1ccc2c(c1)OCO2)N1CCCCC1 [PP, Piperine]
- dissolution rate (release) of powdered drug [1]: less than 20%
- effect on blood circulation / haematopoiesis (zebrafish haematopoiesis): did not affect haematopoiesis
